Experimental data collected from several papers.
Lines come from different studies, so protocols differ. pIC50: −log10 of the molar value.

| SMILES | tested on | test | system | setting | endpoint | result |
| --- | --- | --- | --- | --- | --- | --- |
| COc1c2ccoc2cc2oc(=O)ccc12 | WI-38 | cell growth or viability, WST-1 |  | 48 h | pIC50 | 4.06 |
| Cc1nc2ccccc2n(-c2ccc([N+](=O)[O-])cc2[N+](=O)[O-])c1=O | WI-38 | cell growth or viability, MTT |  | 48 h | CC50 | 61.2 µM |
| O=C(O)c1cn(Cc2ccc(F)cc2)c2ccccc12 | UDP-glucuronosyltransferase 1A10 (UGT1A10, Homo sapiens, UniProt Q9HAW8) | enzyme activity, substrate |  |  | Km | 38 µM |
| O=c1c(O[C@@H]2O[C@H](CO)[C@@H](O)[C@H](O)[C@H]2O)c(-c2ccc(O)cc2)oc2cc(O)cc(O)c12 | WI-38 | cell growth or viability, WST-1 |  |  | pIC50 | 3.95 |
| C#C[C@]1(CO)O[C@@H](n2cnc3c(N)nc(F)nc32)C[C@@H]1O |  | general toxicity | rat | oral, multiple doses | NOAEL | ≥ 50 mg/kg/day |
| N=c1c2c(-c3ccccc3)c(-c3ccccc3)n(Cc3ccccc3)c2ncn1[C@H]1CC[C@H](O)CC1 |  |  | male cynomolgus monkey, plasma | intravenous, 0.5 mg/kg, single dose | clearance | 0.6 mL/min/kg |
| O=[N+]([O-])c1ccc(Oc2cccc3cccnc23)c([N+](=O)[O-])c1 | WI-38 | cell growth or viability, MTT |  | 48 h | CC50 | 243 µM |
| O=C1N=C(N2CCCCN2)S/C1=C\c1ccc(F)cc1OC(=O)N1CCCC1 |  | general toxicity | Sprague-Dawley rat | oral, multiple doses | NOAEL | 2000 mg/kg/day |
| CCC[C@@](N)(CO)CCc1ccc(OCCCCCC(C)C)cc1 |  |  | dog, plasma | intravenous, 0.25 mg/kg | C0 | 36 nM |
| O=C1Nc2c(C(F)(F)F)cccc2[C@@]1(c1ccc(O)cc1)c1ccc(OC(F)(F)F)cc1 |  | general toxicity | Sprague-Dawley rat | intravenous | MTD | 10 to 20 mg/kg |
| Cc1cc(C)nc(Nc2ncc(C(=O)NCCc3c(C)[nH]c4ccccc34)cn2)c1 |  | metabolic stability | dog, liver microsomes | 1 µM | half-life | 10 min |
| Cc1cc(NC2CCN(C(=O)OC3CCN(C(=O)/C=C/CN(C)C)C3)CC2)n2ncc(C(C)C)c2n1 (stereo not shown) |  | general toxicity | rat | oral, multiple doses, once daily | MTD | 6 mg/kg |
| O=C(Nc1ncc([N+](=O)[O-])s1)c1ccccc1O | RPE | cell growth or viability |  | 48 h | CC50 | ≥ 30 µM |
